Measured values taken from ChEMBL document CHEMBL1139766, “Discovery of potent and orally bioavailable heterocycle-based beta3-adrenergic receptor agonists, potential therapeutics for the treatment of obesity” (Bioorg Med Chem Lett, 2007).

Columns and labels:
[1] = target: Beta-1 adrenergic receptor (Homo sapiens, UniProt P08588); experiment: Displacement of [125I]iodocyanopindolol from human adrenergic beta-1 receptor expressed in CHO cells; format: cell-based
[2] = target: T1, Beta-3 adrenergic receptor (Homo sapiens, UniProt P13945); experiment: Intrinsic activity at human adrenergic beta-3 receptor expressed in CHO cells assessed as cAMP production relative to isoproterenol; format: functional, cell-based
How it was run: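 Functional readout was cAMP levels in Chinese hamster ovary cells expressing the cloned human β3 receptor. Intrinsic activity is given as a percentage of the isoproterenol maximum. Compounds with EC50 < 100 nM and IA > 50% were tested at least twice.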
Target sequence in this assay (P13945 whole entry, looked up): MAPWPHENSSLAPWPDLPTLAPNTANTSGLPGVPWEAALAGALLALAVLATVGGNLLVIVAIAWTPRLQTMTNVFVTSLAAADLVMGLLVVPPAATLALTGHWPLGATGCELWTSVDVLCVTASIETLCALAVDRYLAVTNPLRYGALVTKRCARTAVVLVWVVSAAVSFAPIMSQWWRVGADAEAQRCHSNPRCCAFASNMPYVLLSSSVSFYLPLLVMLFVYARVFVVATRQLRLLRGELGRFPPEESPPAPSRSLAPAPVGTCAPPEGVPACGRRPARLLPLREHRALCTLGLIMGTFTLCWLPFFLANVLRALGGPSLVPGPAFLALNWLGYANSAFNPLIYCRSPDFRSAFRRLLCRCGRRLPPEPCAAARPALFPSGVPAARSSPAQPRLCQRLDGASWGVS

[3] = target: T1, Beta-3 adrenergic receptor; experiment: Agonist activity at human adrenergic beta-3 receptor expressed in CHO cells assessed as cAMP production; format: functional, cell-based
How it was run: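 cAMP accumulation measured in CHO cells expressing cloned human β3-AR. Potency given as EC50; intrinsic activity (IA) expressed as % of isoproterenol maximum. Compounds with EC50 < 100 nM and IA > 50% tested at least twice in functional assays.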
Target sequence in this assay (P13945 whole entry): as the sequence (P13945 whole entry, looked up) above

[4] = target: Beta-2 adrenergic receptor (Homo sapiens, UniProt P07550); experiment: Displacement of [125I]iodocyanopindolol from human adrenergic beta-2 receptor expressed in CHO cells; format: cell-based
Sequence of Beta-2 adrenergic receptor (P07550 whole entry): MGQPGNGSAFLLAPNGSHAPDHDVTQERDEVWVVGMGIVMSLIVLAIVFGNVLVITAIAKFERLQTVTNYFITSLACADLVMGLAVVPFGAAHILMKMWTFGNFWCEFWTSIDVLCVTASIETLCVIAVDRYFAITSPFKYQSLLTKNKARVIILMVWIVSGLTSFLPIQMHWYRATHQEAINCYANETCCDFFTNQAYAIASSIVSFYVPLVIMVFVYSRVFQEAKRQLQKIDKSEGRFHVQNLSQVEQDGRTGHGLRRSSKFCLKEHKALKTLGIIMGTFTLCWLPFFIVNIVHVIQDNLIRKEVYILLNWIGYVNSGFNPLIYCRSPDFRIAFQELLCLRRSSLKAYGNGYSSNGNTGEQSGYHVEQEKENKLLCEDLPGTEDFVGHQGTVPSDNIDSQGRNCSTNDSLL

[5] = target: Beta-3 adrenergic receptor (Rattus norvegicus, UniProt P26255); experiment: Agonist activity at rat adrenergic beta-3 receptor assessed as cAMP production; format: functional
Sequence of Beta-3 adrenergic receptor (Rattus norvegicus, UniProt P26255) (P26255 whole entry): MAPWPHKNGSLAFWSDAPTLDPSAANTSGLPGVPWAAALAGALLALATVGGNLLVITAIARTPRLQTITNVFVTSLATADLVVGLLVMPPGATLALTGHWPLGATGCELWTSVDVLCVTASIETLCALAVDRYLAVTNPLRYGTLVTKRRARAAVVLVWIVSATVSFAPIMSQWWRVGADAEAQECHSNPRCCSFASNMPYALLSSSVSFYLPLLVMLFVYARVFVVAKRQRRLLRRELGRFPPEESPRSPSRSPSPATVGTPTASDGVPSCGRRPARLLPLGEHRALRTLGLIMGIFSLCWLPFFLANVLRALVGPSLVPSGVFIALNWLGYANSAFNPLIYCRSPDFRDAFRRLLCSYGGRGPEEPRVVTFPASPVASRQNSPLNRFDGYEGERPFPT

[6] = target: Beta-3 adrenergic receptor (Rattus norvegicus) (UniProt P26255); experiment: Intrinsic activity at rat adrenergic beta-3 receptor assessed as cAMP production relative to isoproterenol; format: functional
Sequence of Beta-3 adrenergic receptor (Rattus norvegicus) (P26255 whole entry): as above

[7] = system: Rattus norvegicus; experiment: Increase in oxygen consumption in rat at 3 mg/kg, po after 120 mins; format: functional
How it was run: (§1)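 Rats dosed orally (0.3, 1, 3, 10 mg/kg). Baseline O2 consumption recorded every 10 min for 3 h, then dosing with compound or vehicle and 2 h further recording. Values excluded when ambulatory activity was >100 counts/10 min, along with the first five values of the run and the first value after dosing. Change taken over 0–120 min.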

[8] = species: Homo sapiens; experiment: Selectivity for human adrenergic beta-3 receptor over human adrenergic beta-1 receptor
How it was run: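 Selectivity came from radioligand binding on membranes of CHO cells expressing cloned human β1 or β3 receptors, using 125I-iodocyanopindolol. The β3 value is the high-affinity agonist-site KiH, taken from a two-site competition fit. The ratio is β1 Ki over β3 Ki.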

[9] = Solubility in phosphate buffer at pH 6.5; format: physicochemical
How it was run: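 Solubility measured in phosphate buffer at pH 6.5.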

[10] = Volume of distribution at steady state in dog; format: ADME, organism-based, Canis lupus familiaris; details: in vivo, read-out: Vdss
[11] = system: Rattus norvegicus; experiment: Increase in oxygen consumption in rat at 1.0 mg/kg, po after 120 mins; format: functional; how it was run: as §1
[12] = Oral bioavailability in dog; format: ADME, organism-based, Canis lupus familiaris; details: in vivo
[13] = system: Rattus norvegicus; experiment: Increase in oxygen consumption in rat at 10 mg/kg, po after 120 mins; format: functional; how it was run: as §1
[14] = system: Rattus norvegicus; experiment: Increase in heart rate in rat at 10 mg/kg; format: functional
[15] = Half life in rat; format: ADME, organism-based; details: in vivo
How it was run: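 Half-life determined after IV dosing in rat.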

[16] = system: Rattus norvegicus; experiment: Increase in oxygen consumption in rat at 0.3 mg/kg, po after 120 mins; format: functional; how it was run: as §1
[17] = Half life in dog; format: ADME, organism-based, Canis lupus familiaris; details: in vivo
How it was run: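 Half-life determined after IV dosing in dog.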

[18] = Clearance in dog; format: ADME, organism-based, Canis lupus familiaris; details: in vivo
[19] = Oral bioavailability in rat; format: ADME, organism-based; details: in vivo
[20] = Clearance in rat; format: ADME, organism-based; details: in vivo
[21] = Volume of distribution at steady state in rat; format: ADME, organism-based; details: in vivo, read-out: Vdss
[22] = species: Rattus norvegicus; experiment: Increase in oxygen consumption in rat after 120 mins; format: functional; details: 2 h; how it was run: as §1

Sequence of Beta-1 adrenergic receptor (P08588 whole entry): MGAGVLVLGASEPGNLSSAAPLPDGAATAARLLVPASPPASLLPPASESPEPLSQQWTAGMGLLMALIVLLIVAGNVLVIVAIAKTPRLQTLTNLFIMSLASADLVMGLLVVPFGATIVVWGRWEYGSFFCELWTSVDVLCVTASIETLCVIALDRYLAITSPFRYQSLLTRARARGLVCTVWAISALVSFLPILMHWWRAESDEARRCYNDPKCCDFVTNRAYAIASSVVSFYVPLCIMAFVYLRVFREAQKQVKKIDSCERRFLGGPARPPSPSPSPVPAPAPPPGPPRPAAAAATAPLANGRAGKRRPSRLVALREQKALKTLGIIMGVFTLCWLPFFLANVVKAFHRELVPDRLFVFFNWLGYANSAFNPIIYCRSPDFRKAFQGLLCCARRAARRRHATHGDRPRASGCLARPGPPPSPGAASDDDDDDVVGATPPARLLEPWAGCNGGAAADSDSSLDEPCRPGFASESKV

SMILES | Ki [1] [nM] | Intrinsic activity [2] [%] | EC50 [3] [nM] | also measured
O[C@@H](CNCCOc1ccc(-c2csc(-c3ccccc3)n2)cc1)c1cccnc1 | 150 | 53 | 580 | Ki [4]: 500 nM
O[C@@H](CNCCOc1ccc(-c2cscn2)cc1)c1cccnc1 | 140 | 85 | 27 | EC50 [5]: 26 nM; Intrinsic activity [6]: 104%; Activity [7]: 11%; Ratio Ki [8]: 14.2; solubility [9]: > 10000 µg/mL; Ki [4]: 10 nM
O[C@@H](CNCCOc1ccc(-c2cnco2)cc1)c1cccnc1 |  | 98 | 200 | 
O[C@@H](CNCCc1ccc(-c2csc(-c3cccnc3)n2)cc1)c1cccnc1 |  | 106 | 1190 | 
CCc1nc(-c2ccc(OCCNC[C@H](O)c3cccnc3)cc2)cs1 | 37 | 106 | 170 | 
Cc1nc(-c2ccc(OCCNC[C@H](O)c3cccnc3)cc2)co1 | 400 | 111 | 37 | Ratio Ki [8]: 19; Ki [4]: 21 nM
O[C@@H](CNCCOc1ccc(-c2csc(C(F)(F)F)n2)cc1)c1cccnc1 | 100 | 150 | 200 | 
O[C@@H](CNCCc1ccc(-c2csc(-c3ccccc3)n2)cc1)c1cccnc1 |  | 108 | 2740 | 
CC(C)c1nc(-c2ccc(OCCNC[C@H](O)c3cccnc3)cc2)co1 | 360 | 135 | 57 | Ratio Ki [8]: 7.4; Ki [4]: 49 nM
OCc1nc(-c2ccc(OCCNC[C@H](O)c3cccnc3)cc2)co1 | 270 | 94 | 42 | Ratio Ki [8]: 8.6; Ki [4]: 30 nM
Cc1nc(-c2ccc(OCCNC[C@H](O)c3cccnc3)cc2)c(C)o1 | 1550 | 75 | 606 | 
CCc1nc(-c2ccc(CCNC[C@H](O)c3cccnc3)cc2)cs1 |  | 80 | 2250 | 
COCc1nc(-c2ccc(OCCNC[C@H](O)c3cccnc3)cc2)co1 | 210 | 110 | 47 | 
O[C@@H](CNCCOc1ccc(-c2cocn2)cc1)c1cccnc1 | 200 | 94 | 20 | Vd [10]: 2.8 L/kg; Activity [11]: 11%; bioavailability [12]: 59%; Activity [13]: 42%; Activity [14]: 10%; half-life [15]: 1.4 h; Activity [16]: 8%; half-life [17]: 5.1 h; clearance [18]: 6 mL/min/kg; bioavailability [19]: 66%; Activity [7]: 29%; Ratio Ki [8]: 20; clearance [20]: 13 mL/min/kg; Ki [4]: 10 nM; Vd [21]: 0.89 L/kg; ED20 [22]: 2 mg/kg
O=S(=O)(Nc1ccc(CCNC[C@H](O)c2cccnc2)cc1)c1ccc(-c2nc(-c3ccc(C(F)(F)F)cc3)cs2)cc1 |  | 92 |  | 
O[C@@H](CNCCOc1ccc(-c2csc(-c3ccncc3)n2)cc1)c1cccnc1 | 97 | 106 | 65 | 
O[C@@H](CNCCOc1ccc(-c2coc(COCc3ccccc3)n2)cc1)c1cccnc1 | 50 | 137 | 220 | 
O[C@@H](CNCCOc1ccc(-c2ncco2)cc1)c1cccnc1 |  | 24 | 520 | 
CCc1nc(-c2ccc(CCNC[C@H](O)c3ccc(Cl)c(NS(C)(=O)=O)c3)cc2)cs1 |  | 95 | 130 | 
Cc1nc(-c2ccc(CCNC[C@H](O)c3ccc(Cl)c(NS(C)(=O)=O)c3)cc2)cs1 |  | 121 | 230 | 
Cc1nc(-c2ccc(OCCNC[C@H](O)c3cccnc3)cc2)cs1 | 100 | 106 | 170 | Activity [13]: 32%; EC50 [5]: 13 nM; Intrinsic activity [6]: 113%; Activity [7]: 20%; Ratio Ki [8]: 0.8; Ki [4]: 120 nM
CCc1nc(-c2ccc(OCCNC[C@H](O)c3cccnc3)cc2)co1 | 400 | 133 | 57 | Ratio Ki [8]: 11; Ki [4]: 37 nM
O[C@@H](CNCCc1ccc(-c2csc(C(F)(F)F)n2)cc1)c1cccnc1 |  | 94 | 4490 | 
CS(=O)(=O)Nc1cc([C@@H](O)CNCCc2ccc(-c3csc(-c4ccccc4)n3)cc2)ccc1Cl |  | 70 | 490 | 
Cc1nc(-c2ccc(CCNC[C@H](O)c3cccnc3)cc2)cs1 |  | 55 | 1360 | 
O[C@@H](CNCCOc1ccc(-c2csc(-c3cccnc3)n2)cc1)c1cccnc1 | 120 | 121 | 120 | 
Cc1ocnc1-c1ccc(OCCNC[C@H](O)c2cccnc2)cc1 | 170 | 80 | 309 | 
O[C@@H](CNCCOc1ccc(-c2csc(C3CCCC3)n2)cc1)c1cccnc1 | 130 | 159 | 290 | 
